High-throughput results deposited in PubChem BioAssay by several laboratories.
The full list was thinned out, with hits kept by preference.
Jurkat NFkB inh: inhibitors of the PMA/ionomycin-induced NF-kB reporter in Jurkat cells. hit rate 0.53% among 330,000. PMA/ionomycin-induced NF-kB luciferase reporter, luminescence. inhibition, % at 4 µM; in the data active means inhibition above about 50%
UPR XBP1 act: adaptive UPR (XBP1) activation; CHO-XBP1 luciferase reporter, IRE1-XBP1 UPR activation, luminescence; percent of tunicamycin response, DMSO as zero; hit rate 0.33% among 330,000; activation, % at 20 µM; AID 463104;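 active means versus positive control, 20 µM dose yields 30% or more activation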;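 further: 100% = tunicamycin at 10 µg/mL and 0% = DMSO only wells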
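Material: CHO cell line with stable XBP1 luciferase reporter; schedule: 16-18 h cell attachment at 37 °C, then 6 h compound exposure; signal: glow luminescence from Steady-Glo reagent; medium: serum-containing F12 medium, 10% FBS; benchmarks: tunicamycin 10 µg/mL and vehicle-only wells; read-out: percent activation relative to tunicamycin reference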
697 NFkB inh: inhibitors of the PMA/ionomycin-induced NF-kB reporter in 697 B cells; 697 B-cell NF-kB luciferase reporter, 16 h; inhibition, % at 4 µM; hit rate 0.33% among 330,000; AID 435022; in the data active means inhibition above about 35%
CHOP inhibitor: blocks CHOP induction under ER stress | CHO-K1 CHOP-promoter luciferase, tunicamycin-induced, 15-18 h | inhibition, % at 10 µM | hit rate 3.8% among 220,000;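 active means compounds that reduced the stress-induced luciferase reporter signal by more than about 70% of percent inhibition, limit read from the data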;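 further: 0% = tunicamycin plus vehicle and 100% = wells without tunicamycin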
UPR CHOP act: activators of apoptotic arm of unfolded protein response (CHOP) | CHO-CHOP luciferase reporter, UPR activation, luminescence; percent of tunicamycin response over DMSO baseline | activation, % at 10 µM | hit rate 0.34% among 330,000 | AID 449763;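 active means at 10 µM dose, activation of 40% or more, normalized to positive control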;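 further: 100% = tunicamycin at 10 µg/mL and 0% = DMSO alone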
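Material: CHO-CHOP cells, stable luciferase reporter of PERK-eIF2a-CHOP signalling; quantity: 500 reporter cells seeded per well; buffer or medium: F12 medium containing 10% fetal bovine serum; compound: one dose, 10 µM in 0.5% DMSO; incubation: 6 h compound treatment, 37 °C; measured by: Steady-Glo luciferase luminescence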
* hit, by the source's call; · = not tested or not shown.

SMILES	Jurkat NFkB inh	UPR XBP1 act	697 NFkB inh	CHOP inhibitor	UPR CHOP act
CCN1C(=O)C=CC1=O	·	·	·	-8	·
CC1CCN(S(=O)(=O)c2ccc(Cl)cc2Br)CC1	6	1	2	78*	-1
COc1ccc(Br)cc1[C@H]1[C@H]2C=CC[C@@H](C)[C@@H]2C(=O)N1Cc1ccccc1	27	0	-31	75*	3
COc1ccc(NC(=O)C(=O)NCCN2CCN(C(=O)c3ccco3)CC2)cc1	-4	-2	13	-4	2
CC(C)[C@H](NC(=O)c1ccccc1F)C(=O)OCC(=O)NC1CC1	-12	-2	-13	·	0
O=C(N/N=C/c1cc([N+](=O)[O-])ccc1O)c1ccc(COc2ccc3c(c2)CCC3)o1	8	33*	-98	·	21
CCCCc1cc(=O)oc2cc(OCC(=O)NCCN3CCOCC3)ccc12	8	-6	2	·	1
N#CCCn1cc(/C=N/O)c(-c2ccc(-c3ccccc3)cc2)n1	41	16	7	·	2
CCN(CC(=O)Nc1c(F)cccc1F)C(=O)c1ccc(COc2ccccc2)o1	18	-2	0	·	1
COc1cc2c(cc1NC(=O)COc1ccccc1OC)oc1ccccc12	-21	6	-7	46	4
CC(C)CC(=O)NC(=S)Nc1ccc(N2CCN(C(=O)c3cccs3)CC2)cc1	15	-5	7	76*	11
CCOc1ccc(Nc2oc(-c3ccc(Cl)cc3)nc2C#N)cc1	20	4	-31	75*	5
O=C(NCCC1=CCCCC1)C1CCC(CNc2nc(=S)[nH]c3ccccc23)CC1 (centres undefined)	0	10	-1	94*	3
O=C(Nc1cccc(O)c1)c1cccc(C(=O)Nc2cccc(O)c2)c1	-22	-5	-2	·	0
Cc1cc(C)n(-c2nc(NCC3CCCO3)c3c4c(sc3n2)COC(C)(C)C4)n1 (centres undefined)	-16	1	9	95*	0
CSc1ccccc1NC(=O)Nc1cccc(Cl)c1C	-1	-1	12	66	2
Cc1ccc(S(=O)(=O)Nc2ccc(-c3csc(-c4ccccc4)n3)cc2)cc1	4	-2	-3	94*	0
CC1CCN(C(=O)Cn2c(=O)n(Cc3ccc4c(c3)OCO4)c(=O)c3ccccc32)CC1	0	1	-8	11	0
Cc1ccc(S(=O)(=O)NC(CC(=O)n2nc(C)cc2C)c2ccccc2)cc1 (centres undefined)	-2	1	5	80*	1
O=C(O)c1ccccc1C(=O)NCc1c(Cl)cccc1Sc1ccc(Cl)cc1	-16	-4	6	·	0
Cc1cc(Cl)ccc1Oc1nc(-c2ccccc2)ncc1S(C)(=O)=O	-8	0	1	79*	-2
CC1CCCN(C(=O)Cc2cn(Cc3cccc(Cl)c3)c3ccccc23)C1 (centres undefined)	-7	0	10	76*	-1
CC(C)CC1=NN(C(=O)c2ccncc2)C(O)(C(F)(F)F)C1 (centres undefined)	2	-3	-18	4	1
COc1ccc(OC)c(C2=Nn3c(nnc3-c3cc(OC)c(OC)c(OC)c3)SC2)c1	8	4	29	·	1
CN1CCN(c2ccccc2NC(=O)c2ccc(OCc3ccccc3)cc2)CC1	5	1	-10	65	-1
SMILES	Jurkat NFkB inh	UPR XBP1 act	697 NFkB inh	CHOP inhibitor	UPR CHOP act
Cc1cc(C)c(C#N)c(SCC(=O)N2CCN(Cc3ccccc3)CC2)n1	23	-3	19	-14	-4
CSc1cccc(NS(=O)(=O)c2cc(Br)cnc2N)c1	-1	-2	-6	·	-1
O=C(c1cccc(Cl)c1)c1nn(-c2ccccc2)c(=O)cc1C(F)(F)F	1	4	-8	85*	2
Cc1oc2ccc(O)c(CN3CCOCC3)c2c1C(=O)c1ccc(Cl)cc1	25	6	13	71*	1
CCOC(=O)c1[nH]c(Cc2[nH]c(C(=O)OCC)c(C)c2CCC(=O)OC)c(CCC(=O)OC)c1C	-1	-1	8	85*	-1
Cc1ccccc1Nc1nc(-c2cccnc2)nc2ccccc12	-9	5	19	37	0
CCC(=C(c1ccc(OC)cc1)c1ccc(OC)cc1)c1cn(CC(O)CN(CCO)CCO)c2ccccc12 (centres undefined)	-7	-2	12	76*	1
Fc1cccc2sc(Nc3nc4cc5c(cc4s3)OCO5)nc12	-143	2	-166	41	4
CN1CCN(CC(O)c2ccccc2)CC1 (centres undefined)	5	-3	28	80*	1
CCOc1ccccc1Nc1nc(-c2sc(NC(=O)c3cccc(Cl)c3)nc2C)cs1	-34	3	-116	76*	-1
C(=C\c1ccco1)/C1=NN(c2ccccc2)C(c2ccco2)C1 (centres undefined)	9	5	-42	74*	7
O=C(Nc1cccc(C(F)(F)F)c1)N(Cc1ccc(Cl)cc1)CC(O)C(F)(F)F (centres undefined)	11	1	-6	74*	0
COC(=O)CCN(C1CCCCC1)S(=O)(=O)c1ccc(S(=O)(=O)NC2CCCCC2)cc1	12	-1	-18	75*	-3
COc1ccc(C2=CC3=C(Br)C(=O)C(C)(O)C(=O)C3=CO2)cc1 (centres undefined)	-8	-2	4	95*	2
CC(C)c1nc(N2CCN(C(=O)c3ccco3)CC2)c(C#N)c2c1COC(C)(C)C2	-3	-6	17	·	1
O=C(Cn1cc(C(F)(F)F)ccc1=O)NCC1CCCO1 (centres undefined)	-2	-1	31	·	1
O=C(Oc1oc(-c2ccco2)nc1C=Nc1ccccc1)c1ccco1	-27	-2	-26	-20	4
Cc1ccc(C)c(NC(=O)C(Sc2nc3ccc(C)cc3[nH]2)c2ccccc2)c1 (centres undefined)	-5	1	10	73*	-1
Cc1ccc(N(CC(O)Cn2c3ccccc3c3ccccc32)S(C)(=O)=O)c(C)c1 (centres undefined)	-1	-4	19	85*	-2
COc1cc2nc(SCc3ccc(Cl)cc3Cl)n(Cc3cccs3)c(=N)c2cc1OC	-5	-1	9	36	-2
CN1CCN(CC(=O)Nc2ccccc2[N+](=O)[O-])CC1	-5	-1	-8	7	-2
O=C(c1ccco1)N1C(=O)c2cccc3c(S(=O)(=O)N4CCCC4)ccc1c23	-6	2	14	74*	0
CCOc1ccc(N2CCc3c(C)nc(SC)nc32)cc1	47	3	-57	96*	-1
CN(C(=O)CSc1nnc(-c2ccccc2F)n1N)C1CCCCC1	-2	-5	10	·	-1
O=C(NNC(=O)C1CC=CCC1C(=O)O)c1ccc(Cl)cc1 (centres undefined)	5	-1	9	-4	-1
Cc1c(C#N)c(N)nc2c3c(sc12)NC(=O)CC3c1ccc(Cl)cc1 (centres undefined)	17	8	11	101*	4
c1ccc2c(CN3CCSCC3)cccc2c1	14	-5	-4	·	1
COc1ccccc1C1CC(=O)Nc2cc(C)c(C)cc21 (centres undefined)	35	-4	-19	·	-1
CC1CCCC(n2c(=S)[nH]c3ccccc3c2=O)C1C (centres undefined)	-18	3	-38	94*	-1
CC(=O)c1ccc(N2CCC(c3cc(-c4ccc(Cl)cc4)n[nH]3)CC2)c([N+](=O)[O-])c1	25	6	-2	61	8
